Sequences and labels used below:
B1: tRNA (parent)
chain: GUUCCGUUGGCGUAAUGGUAACGCGUCUCCCUCCUAAGGAGAAGACUGCGGGUUCGAGUCCCGUACGGAACG

This sample holds only a part of the variants without activity. Where only a bound is given, the exact number is not on record here.

The variants in the data set derive from B1. The data set is described as follows: yeast fitness relative to wild type (ratio to wild type); higher = fitter; tRNA-Arg(CCU), competitive growth, 37 C, YPD. In outline:
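Changes in genotype frequencies gave Darwinian fitness relative to wild type. Frequencies were read by 100-nucleotide paired-end sequencing of gene amplicons before and after pooled Saccharomyces cerevisiae strains, carrying tRNA-Arg(CCU) gene variants at the native locus, were competed in YPD at 37°C for 24 hours in six replicates. A genotype was kept only with ≥ 100 starting reads, and estimates < 0.5 were set to 0.5.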
Turning to GUUCCGUUGGAGUAAUGGUAACGCGUCUCCCUACUAAGGAGAAGACUGCGGGUUCGAGUCCCGUACGAAACG [C11A C33A G68A], the yeast fitness is 0.557. With GUUCCGUUGGAGUAAUGGUAACGCGUUUCCAUCCUAAGGAGAAGACUGCGGGUUCGAGUCCCGUACGGAACG [C11A C27U C31A], the yeast fitness is not above 0.5.

For the variant GUUCCGUUGGAGUAAUGGUAACGCGUCUCCCUCCUAAGGAGAAGACUGCGGGUUUGAGUCCCAUAGGGAACG [C11A C55U G63A C66G], the yeast fitness is not above 0.5. The result for GUUCCGUUGGAGUAAUGGUAACGUGUCUCCCUCUUAAGGAGAAGACUGCGGGUUCGACUCCGGUACAGAACG [C11A C24U C34U G58C C62G G67A] reads 0.544; that for GUUCCGUUGGAGUAAUGGUAACGCGUCUCCUUCCUACGGAGAAGACUGCGCGUUGGAGUCCCGUACGGAACG [C11A C31U A37C G51C C55G], not above 0.5. The result for GUUCCGUUGGAGUAAUGGUAACGCGUCUACCUCCUAUGGAGAAGACUGCGGGUUCGAGUCCCGUACGGAACG [C11A C29A A37U] reads not above 0.5; that for GUUCCGUUGGAGUAAUGGUAACGGGUCUCCCUCCUAAGGAGAAGACGGCGGGUUCGAGUCCCGUACGGAACG [C11A C24G U47G], not above 0.5; that for GUUCCGUUGGAGUAAUGGUAACGCGUCUCCAUCCUAAGGAGAACACUGCGGGUUCGAGUACCGUACGGAACG [C11A C31A G44C C60A], not above 0.5.

Consider GUUCCGUUGGAGUAAUGGUAACGCGUCUCCAUCCUAAGGAGAACACUGCGGGUUCGAGUCCCGUCCGGAACG [C11A C31A G44C A65C], for which the yeast fitness was not above 0.5.

As for GUUCCGUUGGAGUAAUGGUAACGCGUCUGCCUCCUAAGGAGAAGACUGCGGGUUCGAGUCCCGUAUGGAACG [C11A C29G C66U], the yeast fitness worked out at 0.525. As to GUUCCGUUGGAGUAAUGGUAACGCGUCUCCCUCCUAAGGAGAAGACUGCGGGUUUGAGUCCCGUACGGAACG [C11A C55U], the yeast fitness turned out to be 0.514. In the case of GUUCCGUUGGAGUAAUGGUAACGCGUCUCCCUCCUAAGGAGAAGACUGCGGGUUAGAGUCCCGUACGGAACG [C11A C55A], the yeast fitness is not above 0.5.

GUUCCGUUGGAGUAAUGGUAACGCGUCUCCGUCCUAAGGAGAAGACUGCGGGUUCGAGUCCCGUACGGUACG [C11A C31G A69U]: the yeast fitness is not above 0.5. Turning to GUUCCGUUGGAGUAAUGGUAACGCGUCUCCCUCGUAAGGAGAAGACUGCGGGUUCGAGUCCCGUACGGAACG [C11A C34G], the yeast fitness was not above 0.5. Consider GUUCCGUUGGAGUAAUGGUAACGCGUCUCCCUCAUAAGGGGAACACUGCGGGUUCGAGUCCCGUACGGAUCG [C11A C34A A40G G44C A70U], for which the yeast fitness is not above 0.5. With GUUCCGUUGGAGUAAUGGUAACGCGUCUCUCUGCUAAGGGGAAGACUGCGGGUUCGAGUCCCGUACGGAACG [C11A C30U C33G A40G], the yeast fitness is not above 0.5. Consider GUUCCGUUGGAGUAAUGGUAACGUGUCUCCCUCCUAAGGAGAAGACUGCGGGUUCGAGUCCCGUACCGAGCG [C11A C24U G67C A70G], for which the yeast fitness is not above 0.5. The result for GUUCCGUUGGAGUAAUGGUAACGCGUCUCCCUCCUAAGGAGAAGAUUGCGGGUUCGCGUCCCGUAAGGAACG [C11A C46U A57C C66A] reads not above 0.5; that for GUUCCGUUGGAGUAAUGGUAACGCGUCUGCCUCCUAAGGAGAAGACUGCGGGUUCGAGUUCCGUACAGUACG [C11A C29G C60U G67A A69U], not above 0.5. With GUUCCGUUGGAGUAAUGGUAACGCGUCUACCUCCUAAGGAGAAGACUGCGGGUUCGAGUCCCGUACGGAACG [C11A C29A], the yeast fitness is not above 0.5.

Turning to GUUCCGUUGGAGUAAUGGUAACGGGUCUCUUUCCUAAGGAGAAGACUGCGGGUUCGAGUCUCGUACCGAACG [C11A C24G C30U C31U C61U G67C], the yeast fitness is not above 0.5. Take GUUCCGUUGGAGUAAUGGUAACGCGUGUCCCUCCUAAGGAGAAGACUGCGGGUUUGAGUCCCGUACGGAACG [C11A C27G C55U]: the yeast fitness was not above 0.5.

As to GUUCCGUUGGAGUAAUGGUAACGCGUGUCCCUCCAAAGGAGAUGACUGCGGGUCCGAGUCCCGUACGGAACG [C11A C27G U35A A43U U54C], the yeast fitness was found to be 0.556.

Turning to GUUCCGUUGGAGUAAUGGUAACGCGUAUACCUCCUAAGGAGCAGACAGCGGAUUCGAGCCCCGUACGGAACG [C11A C27A C29A A42C U47A G52A U59C], the yeast fitness was 0.503. Regarding GUUCCGUUGGAGUAAUGGUAACGCGUCUCGCUCGUAAGGAGAAGACUGCGGGUUCGAGUCCCGUACGGAACG [C11A C30G C34G], the yeast fitness stood at 0.579. In the case of GUUCCGUUGGAGUAAUGGUAACGCGUCUCCCUCCUAAGGAGAAGACUGCGGGUUGGAGUCCCGUACGGCACG [C11A C55G A69C], the yeast fitness is not above 0.5. On to GUUCCGUUGGAGUAAUGGUAACGCGUCUUCCUUCUAAGGAGAAGACUGCGGGUCCGAGUCCCGUACGGAACG [C11A C29U C33U U54C], for which the yeast fitness was not above 0.5. For GUUCCGUUGGAGUAAUGGUAACGCGUCUCCCUCCUAAGGAGAAGACUGCGGGUUCGAGUCCCGUAUGGAACG [C11A C66U], the yeast fitness turned out to be 0.569. For GUUCCGUUGGAGUAAUGGUAACGUGUCUCCUUCCUAAGGAGAAGACUGCGGGUUCGAGUCCCGUACGGAACG [C11A C24U C31U] the value was 0.547; for GUUCCGUUGGAGUAAUGGUAACGCGUCUGCCUCCUAAGGAGAAAACUGCGGGUUCCAGUCCAGUACCGAACG [C11A C29G G44A G56C C62A G67C], not above 0.5; for GUUCCGUUGGAGUAAUGGUAACGUGUAUCCCUCCUAAGGAGAAGACUGCGGGUUCGAGUCCGGUACGGAACG [C11A C24U C27A C62G], not above 0.5. The result for GUUCCGUUGGAGUAAUGGUAACGCGUAUCCCUCCUAAGGAGAAGACUGCGGGUUCGAGUCCCGUACGGAACG [C11A C27A] reads 0.654; that for GUUCCGUUGGAGUAAUGGUAACGCGUUUCCCUCCUAAGGAGAAGACUGCGGGUUCGAGUCCCGUACGGAACG [C11A C27U], 0.646; that for GUUCCGUUGGAGUAAUGGUAACGCGUGUCCAUCCUAAGGAGAAGACUGCGGGUUCGAGUCCCGUACGAAACG [C11A C27G C31A G68A], not above 0.5.

With GUUCCGUUGGAGUAAUGGUAACGCGUCUCCCUCCUAAGGAGAAGACUGCGGGUUCGAGUCUCGUACGGACCG [C11A C61U A70C], the yeast fitness was not above 0.5. For GUUCCGUUGGAGUAAUGGUAACGCGUCUCGCUCCUAAGGAGAAGUCUGCGGGUUCGAGUACCGUACGGAACG [C11A C30G A45U C60A], the yeast fitness came to 0.537. In the case of GUUCCGUUGGAGUAAUGGUAACGCGUCUACCUCCAAAGGAGAAGACUGCGGGUUCGAGUCCCGUGCGGAACG [C11A C29A U35A A65G], the yeast fitness is not above 0.5.
